ChEMBL document CHEMBL6071141, “In vitro and in vivo evaluation of Bombesin-MMAE conjugates for targeted tumour therapy” (Eur J Med Chem, 2024)

How the values were obtained:
[1] = Cytotoxicity against human PC-3 cells assessed as inhibition of cell growth incubated with compound for 72 hrs followed by further incubated for 72 hrs (single treatment) by CellTiter 96 aqueous assay; assay type: toxicity, cell-based
Procedure, shortened: (§1)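 PC-3 or MDA-MB-231 cells were treated the day after seeding with serial dilutions, from 2000 nM for conjugates and 100 nM for MMAE, for 72 h. Then the assay was stopped, or run 72 h more after a medium change (single) or re-treatment (double). Controls got 0.05 % DMSO. Read-out was MTS absorbance at 490 nm after 90 min. IC50 by non-linear regression; ≥2 experiments, triplicates.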

[2] = Metabolic stability in mouse plasma assessed as half life at 5 uM measured upto 24 hrs by LC-HRMS analysis; assay type: ADME, cell-free
Procedure, shortened: (§2)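 Conjugates at 5 μM were incubated in human or mouse plasma at 37 °C, in duplicate. Samples were taken at t0, 0.25, 0.5, 1, 2, 4 and 24 h and quenched with 1 % formic acid in MeCN (2× volume). After centrifugation (14000 rpm, 4 °C), supernatants were diluted 1:1 with water and analysed by LC-HRMS.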

[3] = Cytotoxicity against human PC-3 cells assessed as inhibition of cell growth incubated for 72 hrs and followed by treated with compound continued incubation for further 72 hrs (double treatment) after retreatment of compound by CellTiter 96 aqueous assay; assay type: toxicity, cell-based; procedure, shortened: as §1
[4] = Cytotoxicity against human cells MDA-MB-231 assessed as inhibition of cell growth incubated for 72 hrs by CellTiter 96 aqueous assay; assay type: toxicity, cell-based; conditions: MDA-MB-231 cells; procedure, shortened: as §1
[5] = Cytotoxicity against human PC-3 cells assessed as inhibition of cell growth incubated for 72 hrs by CellTiter 96 aqueous assay; assay type: toxicity, cell-based; procedure, shortened: as §1
[6] = Cytotoxicity against human MDA-MB-231 cells assessed as inhibition of cell growth incubated for 72 hrs and followed by treated with compound continued incubation for further 72 hrs (double treatment) after retreatment of compound by CellTiter 96 aqueous assay; assay type: toxicity, cell-based; procedure, shortened: as §1
[7] = Metabolic stability in human plasma assessed as half life at 5 uM measured upto 24 hrs by LC-HRMS analysis; assay type: ADME, cell-free; procedure, shortened: as §2
[8] = Cytotoxicity against human MDA-MB-231 cells assessed as inhibition of cell growth incubated with compound for 72 hrs followed by further incubated for 72 hrs (single treatment) by CellTiter 96 aqueous assay; assay type: toxicity, cell-based; procedure, shortened: as §1
[9] = molecular target: T1, Gastrin-releasing peptide receptor (Homo sapiens, UniProt P30550); experiment: Displacement of 125 I- [Tyr4] from bombesin receptor 2 in human MDA-MB-231 cells assessed as inhibition by radioligand displacement assay; assay type: cell-based
T1 sequence (P30550 whole entry): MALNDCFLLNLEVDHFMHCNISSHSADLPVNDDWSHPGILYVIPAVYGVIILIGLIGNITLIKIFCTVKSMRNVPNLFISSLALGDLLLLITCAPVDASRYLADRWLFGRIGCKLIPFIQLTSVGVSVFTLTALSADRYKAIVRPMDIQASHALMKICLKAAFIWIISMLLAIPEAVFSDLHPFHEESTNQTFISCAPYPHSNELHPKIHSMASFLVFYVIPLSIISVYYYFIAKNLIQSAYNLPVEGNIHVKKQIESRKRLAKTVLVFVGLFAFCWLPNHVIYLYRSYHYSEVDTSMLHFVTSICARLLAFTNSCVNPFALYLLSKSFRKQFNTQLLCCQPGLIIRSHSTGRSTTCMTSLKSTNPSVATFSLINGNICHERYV
Procedure, shortened: (§3)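 Competition binding on membrane preparations from PC-3 or MDA-MB-231 cells against ¹²⁵I-[Tyr⁴]-bombesin, with conjugates at 10 μM–10 pM. IC50 was taken as the concentration giving 50 % inhibition of tracer binding.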

[10] = molecular target: T1, Gastrin-releasing peptide receptor; experiment: Displacement of 125 I- [Tyr4] from bombesin receptor 2 in human PC-3 cells assessed as inhibition by radioligand displacement assay; assay type: cell-based; procedure, shortened: as §3
[11] = Toxicity in mouse xenografted with human PC-3 cells assessed as skin rash at 0.5 mg/kg, ip administered upto 23 days; conditions: in vivo, 552 h
[12] = Biodistribution in mouse xenografted with human PC-3 cells assessed as tumour environment incubated for 24 hrs by LC-HRMS; assay type: ADME, organism-based, Neoplasm; conditions: in vivo
Procedure, shortened: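 Mice bearing PC-3 xenografts received a single 2 mg/kg i.p. dose. Blood, tumour, liver, kidneys, heart, lungs and pancreas were collected at 1, 6 and 24 h and pooled per group. Tissues were homogenised in water (1:2 w/v) and centrifuged. Released MMAE was measured by LC-HRMS and expressed as %ID/g (n = 3).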

PC-3 [13] = experiment: Antitumor activity against human PC-3 cells xenografted in mouse assessed as reduction in tumour volume relative to control; assay type: functional; design: scale not given: the % may be the effect or the level left
Procedure, shortened: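 Acute study in mice bearing subcutaneous PC-3 tumours. Single i.p. dose (0.1 mL) 9 days after inoculation, at a mean tumour volume of 62 mm³. Eight per group, randomized. Conjugates at 2 mg/kg MMAE-content, free MMAE at 1 mg/kg, in 5 % DMSO in water; solvent controls. Calliper volume V = ab²×π/6. Sacrifice at 20 % weight loss or 2000 mm³.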

PC-3 [14] = experiment: Antitumor activity against human PC-3 cells xenografted with mouse assessed as median survival days at 2 mg/kg, ip (reference value: 33 days)
[15] = Toxicity in mouse xenografted with human PC-3 cells assessed as body weight loss at 1 mg/kg, ip administered relative to control; assay type: organism-based; conditions: in vivo, 2 mg/kg, in the assay text read “2 mg/kg” for “1 mg/kg”
Procedure, shortened: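 Toxicity in mice bearing subcutaneous PC-3 tumours after a single i.p. dose 9 days post-inoculation. Free drug at 1 mg/kg, conjugates at 2 mg/kg MMAE-content, in 5 % DMSO in water; solvent controls; eight per group. Body weight followed periodically. Endpoint at 20 % weight loss; behaviour (activity, coat, stool, paleness) also scored.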

| SMILES | IC50 at 144 h [1] [nM] | half-life at 5 µM [2] [h] | IC50 at 144 h [3] [nM] | IC50 at 72 h [4] [nM] | IC50 at 72 h [5] [nM] | IC50 at 144 h [6] [nM] | half-life at 5 µM [7] [h] | IC50 at 144 h [8] [nM] | IC50 [9] [nM] | IC50 [10] [nM] | Activity [11] | Drug uptake [12] | Activity (PC-3 [13]) [%] | Survival (PC-3 [14]) [days] | Activity [15] [%] |
| --- | --- | --- | --- | --- | --- | --- | --- | --- | --- | --- | --- | --- | --- | --- | --- |
| CC[C@H](C)[C@@H]([C@@H](CC(=O)N1CCC[C@H]1[C@H](OC)[C@@H](C)C(=O)N[C@H](C)[C@@H](O)c1ccccc1)OC)N(C)C(=O)[C@@H](NC(=O)[C@H](C(C)C)N(C)C(=O)OCc1ccc(NC(=O)[C@H](CCCNC(N)=O)NC(=O)[C@@H](NC(=O)CCCCCN2C(=O)CC(SC[C@H](NC(C)=O)C(=O)N[C@H](Cc3ccccc3)C(=O)N[C@@H](CCC(N)=O)C(=O)N[C@@H](Cc3c[nH]c4ccccc34)C(=O)N[C@@H](C)C(=O)N[C@H](C(=O)NCC(=O)N[C@@H](Cc3c[nH]cn3)C(=O)N[C@@H](CC(C)C)[C@@H](O)CC(=O)N[C@@H](CC(C)C)C(N)=O)C(C)C)C2=O)C(C)C)cc1)C(C)C (stereo not given in full) | 101 | 0.12 | 92.1 | 888 | 718 | 155 | 8.2 | 202 |  |  |  |  |  |  |  |
| CC[C@H](C)[C@@H]([C@@H](CC(=O)N1CCC[C@H]1[C@H](OC)[C@@H](C)C(=O)N[C@H](C)[C@@H](O)c1ccccc1)OC)N(C)C(=O)[C@@H](NC(=O)[C@H](C(C)C)N(C)C(=O)OCc1ccc(NC(=O)[C@H](CCCNC(N)=O)NC(=O)CNC(=O)[C@H](CCC(=O)O)NC(=O)CCCCCN2C(=O)CC(SC[C@H](NC(C)=O)C(=O)NCCOCCOCCOCCOCCC(=O)N[C@H](Cc3ccccc3)C(=O)N[C@@H](CCC(N)=O)C(=O)N[C@@H](CC3=CSC4C=CC=CC34)C(=O)N[C@@H](C)C(=O)N[C@H](C(=O)NCC(=O)N[C@@H](Cc3c[nH]cn3)C(=O)N[C@@H](CC(C)C)[C@@H](O)CC(=O)N[C@@H](CC(C)C)C(N)=O)C(C)C)C2=O)cc1)C(C)C (stereo not given in full) | 142 |  | 116 | 943 | 586 | 130 |  | 171 | 76.9 | 71.1 |  |  |  |  |  |
| CC[C@H](C)[C@@H]([C@@H](CC(=O)N1CCC[C@H]1[C@H](OC)[C@@H](C)C(=O)N[C@H](C)[C@@H](O)c1ccccc1)OC)N(C)C(=O)[C@@H](NC(=O)[C@H](C(C)C)N(C)C(=O)OCc1ccc(NC(=O)[C@H](CCCNC(N)=O)NC(=O)CNC(=O)[C@@H](CCC(=O)O)NC(=O)CCCCCN2C(=O)CC(SC[C@H](NC(C)=O)C(=O)NCCOCCOCCOCCOCCC(=O)N[C@H](Cc3ccccc3)C(=O)N[C@@H](CCC(N)=O)C(=O)N[C@@H](CC3=CNC4C=CC=CC34)C(=O)N[C@@H](C)C(=O)N[C@H](C(=O)NCC(=O)N[C@@H](Cc3c[nH]cn3)C(=O)N[C@@H](CC(C)C)[C@@H](O)CC(=O)N[C@@H](CC(C)C)C(N)=O)C(C)C)C2=O)cc1)C(C)C (stereo not given in full) | 110 | 7.2 | 83.5 | 885 | 428 | 131 |  | 164 | 72.9 | 68.3 | Toxic | Active | 26.3 | 42 | < 20 |
